Active and inactive are the calls of the source. The rule behind the calls is not given here.
Experiments:
[1] = biological target: T1, Protein-glutamine gamma-glutamyltransferase (Homo sapiens) (UniProt P21980); test: Induction of TG2 degradation in human OVCAR-5 cells assessed as reduction in TG2 level at 0.1 to 10 uM measured after 6 hrs by Western blot analysis; format: cell-based; settings: dose 0.1-10 µM
T1 sequence (whole entry): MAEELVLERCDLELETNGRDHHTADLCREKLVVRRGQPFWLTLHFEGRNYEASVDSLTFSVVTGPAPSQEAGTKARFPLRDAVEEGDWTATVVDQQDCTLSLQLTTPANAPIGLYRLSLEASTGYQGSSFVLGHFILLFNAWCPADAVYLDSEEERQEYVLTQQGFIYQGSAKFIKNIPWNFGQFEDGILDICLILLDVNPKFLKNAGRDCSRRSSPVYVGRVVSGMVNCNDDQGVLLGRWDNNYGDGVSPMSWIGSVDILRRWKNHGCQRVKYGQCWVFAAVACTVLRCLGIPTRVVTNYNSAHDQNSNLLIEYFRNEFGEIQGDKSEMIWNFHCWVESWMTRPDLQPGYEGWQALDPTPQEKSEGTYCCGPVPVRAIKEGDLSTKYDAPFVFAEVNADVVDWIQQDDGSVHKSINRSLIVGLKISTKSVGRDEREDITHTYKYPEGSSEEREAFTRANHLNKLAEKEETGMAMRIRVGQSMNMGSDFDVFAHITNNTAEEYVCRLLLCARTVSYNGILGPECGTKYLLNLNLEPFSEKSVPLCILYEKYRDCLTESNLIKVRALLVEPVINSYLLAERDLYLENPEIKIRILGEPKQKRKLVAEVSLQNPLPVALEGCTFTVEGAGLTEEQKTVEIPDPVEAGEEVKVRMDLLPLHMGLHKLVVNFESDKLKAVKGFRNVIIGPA
Outline: (§1)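 Cells on 6 cm dishes treated for 6 or 24 h; OVCAR5 at 0.1, 1 and 10 μM, SKOV3 at 1 and 10 μM; DMSO control. RIPA lysates quantified by Bradford, then western blot with anti-TG2 and GAPDH antibodies (1:1000, overnight 4 °C). Bands quantified by densitometry; n = 3.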

[2] = tested on: OVCAR-5; test: Inhibition of cell migration in human OVCAR-5 cells at 10 uM incubated for 18 hrs by crystal violet staining based transwell migration assay; format: functional
Outline: (§2)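 Transwell migration through 8 μm pores: 15,000 OVCAR5 or SKOV3 cells in serum-free medium with compound or control in upper chamber, 10% serum below. After 18 h, migrated cells fixed in 4% PFA, stained with crystal violet and counted at 40×. n = 3.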

[3] = tested on: OVCAR-5; test: Inhibition of cell adhesion to fibronectin in human OVCAR-5 cells at 10 uM incubated for 6 hrs by CCK-8 assay; format: functional, cell-based
Outline: (§3)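 Wells coated for 1 h with 10 μg/mL fibronectin in PBS. After PBS wash, attached cells counted by CCK-8 absorbance at […]. n = 3.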

[4] = biological target: T1, Protein-glutamine gamma-glutamyltransferase (Homo sapiens); test: Induction of TG2 degradation in human SK-OV-3 cells assessed as reduction in TG2 level at 0.1 to 10 uM measured after 6 hrs by Western blot analysis; format: cell-based; settings: dose 0.1-10 µM
[5] = tested on: SK-OV-3; test: Inhibition of cell migration in human SK-OV-3 cells at 10 uM incubated for 18 hrs by crystal violet staining based transwell migration assay; format: functional; outline: as §2
[6] = tested on: SK-OV-3; test: Inhibition of cell migration in human SK-OV-3 cells at 10 uM incubated for 18 hrs by crystal violet staining based wound healing assay; format: functional
[7] = tested on: SK-OV-3; test: Inhibition of cell adhesion to fibronectin in human SK-OV-3 cells at 10 uM incubated for 6 hrs by CCK-8 assay; format: functional, cell-based; outline: as §3
[8] = tested on: OVCAR-5; test: Inhibition of cell migration in human OVCAR-5 cells at 10 uM incubated for 18 hrs by crystal violet staining based wound healing assay; format: functional
[9] = tested on: OVCAR-5; test: Cytotoxicity against human OVCAR-5 cells assessed as cell death at 0.1 to 30 uM treated every 6 to 8 hrs for 5 days; format: functional, cell-based; settings: dose 0.1-30 µM, time 5.0 day
Outline: (§4)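 OVCAR5 and SKOV3 cells in 96-well plates given compound at 0.1, 0.3, 1, 3, 10 or 30 μM, redosed every 6–8 h over 5 days. Viable cells measured by CCK-8 absorbance at […]. n = 3.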

[10] = biological target: T1, Protein-glutamine gamma-glutamyltransferase (Homo sapiens); test: Potency index, ratio of MT4 KD to test compound KD for binding affinity to TG2 (unknown origin) assessed as dissociation constant at 30 degree C by isothermal titration calorimetry
[11] = biological target: T1, Protein-glutamine gamma-glutamyltransferase (Homo sapiens); test: Induction of TG2 degradation in human SK-OV-3 cells assessed as reduction in TG2 level at 0.1 to 10 uM measured after 24 hrs by Western blot analysis; format: cell-based; settings: dose 0.1-10 µM
[12] = biological target: T1, Protein-glutamine gamma-glutamyltransferase (Homo sapiens); test: Induction of TG2 degradation in human SK-OV-3 cells assessed as reduction in TG2 level at 0.1 to 30 uM by Western blot analysis; format: cell-based; settings: dose 0.1-30 µM, time 2-12 hrs, TDE = time-dependent effect
Outline: (§5)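 SKOV3 cells treated with 0.1, 0.3, 1, 3, 10 or 30 μM for 0, 2, 6, 12 and 24 h. TG2 measured by western blot of RIPA lysates with GAPDH reprobe after stripping, followed by densitometry. n = 3 experimental replicates.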

[13] = biological target: T1, Protein-glutamine gamma-glutamyltransferase (Homo sapiens); test: Induction of TG2 degradation in human OVCAR-5 cells assessed as reduction of TG2 level at 1 to 10 uM measured after 24 hrs by Western blot analysis; settings: dose 1-10 µM
[14] = biological target: T2, Protein-glutamine gamma-glutamyltransferase (Homo sapiens, UniProt P21980); test: Binding affinity to TG2 (unknown origin) assessed as dissociation constant at 30 degree C by isothermal titration calorimetry
T2 sequence (P21980 whole entry): T1 sequence (whole entry)

[15] = tested on: SK-OV-3; test: Cytotoxicity against human SK-OV-3 cells assessed as cell death at 0.1 to 30 uM treated every 6 to 8 hrs for 5 days by CCK-8 assay; format: functional, cell-based; settings: dose 0.1-30 µM, time 5.0 day; outline: as §4
[16] = biological target: T1, Protein-glutamine gamma-glutamyltransferase (Homo sapiens); test: Induction of TG2 degradation in human SK-OV-3 cells assessed as reduction in TG2 level measured within 6 hrs by Western blot analysis; format: cell-based; settings: dose 0.1-10 µM
[17] = biological target: T1, Protein-glutamine gamma-glutamyltransferase (Homo sapiens); test: Induction of TG2 degradation in human SK-OV-3 cells assessed as maximal degradation at 10 to 30 uM measured after 6 hrs by Western blot analysis; format: cell-based; settings: dose 10-30 µM; outline: as §5
[18] = biological target: T1, Protein-glutamine gamma-glutamyltransferase (Homo sapiens); test: Induction of TG2 degradation in human OVCAR-5 cells assessed as reduction in TG2 level at 10 uM incubated for 6 hrs followed by MG132 addition and measured after 8 hrs by Western blot analysis; format: cell-based; settings: time 14.0 hrs
Outline: (§6)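 Proteasome dependence checked in OVCAR5 or SKOV3 cells: compound at 10 μM for 6 h, with MG132 at 20 μM for 8 h. TG2 measured by western blot, and band intensity expressed relative to DMSO control. n = 3.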

[19] = biological target: T1, Protein-glutamine gamma-glutamyltransferase (Homo sapiens); test: Induction of TG2 degradation in human SK-OV-3 cells assessed as reduction in TG2 level measured after 2 to 12 hrs by Western blot analysis; format: cell-based; settings: dose 0.1-30 µM, time 2-12 hrs; outline: as §5
[20] = biological target: T1, Protein-glutamine gamma-glutamyltransferase (Homo sapiens); test: Induction of TG2 degradation in human SK-OV-3 cells assessed as reduction of TG2 level treated every 6 to 8 hrs for 24 hrs by Western blot analysis; format: cell-based; settings: dose 1-10 µM
Outline: (§7)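 OVCAR5 or SKOV3 cells given compound at 1 or 10 μM, redosed every 6–8 h over 24 h. TG2 measured at 24 h by western blot of RIPA lysates.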

[21] = biological target: T1, Protein-glutamine gamma-glutamyltransferase (Homo sapiens); test: Induction of TG2 degradation in human OVCAR-5 cells assessed as reduction of TG2 level treated every 6 to 8 hrs for 24 hrs by Western blot analysis; format: cell-based; settings: dose 1-10 µM; outline: as §7
[22] = biological target: T1, Protein-glutamine gamma-glutamyltransferase (Homo sapiens); test: Induction of TG2 degradation in human SK-OV-3 cells assessed as reduction of TG2 level at 1 to 10 uM measured after 12 hrs by Western blot analysis; format: cell-based; settings: dose 1-10 µM, time 24.0 hrs, in the assay text read “24 hrs” for “12 hrs”; outline: as §5
[23] = biological target: T1, Protein-glutamine gamma-glutamyltransferase (Homo sapiens); test: Induction of TG2 degradation in human OVCAR-5 cells assessed as reduction in TG2 level at 0.1 to 10 uM measured after 24 hrs by Western blot analysis; format: cell-based; settings: dose 0.1-10 µM; outline: as §1
[24] = biological target: T1, Protein-glutamine gamma-glutamyltransferase (Homo sapiens); test: Induction of TG2 degradation in human OVCAR-5 cells assessed as reduction in TG2 level measured within 6 hrs by Western blot analysis; format: cell-based; settings: dose 0.1-10 µM
[25] = biological target: T1, Protein-glutamine gamma-glutamyltransferase (Homo sapiens); test: Induction of TG2 degradation in human OVCAR-5 cells assessed as reduction in TG2 level at 10 uM incubated for 6 hrs in presence of VHL-L by Western blot analysis; format: cell-based
Outline: (§8)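 OVCAR5 or SKOV3 cells treated for 6 h with compound at 10 μM plus 10 μM VHL ligand as competitor. TG2 measured by western blot with densitometry against control. n = 3.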

[26] = biological target: T1, Protein-glutamine gamma-glutamyltransferase (Homo sapiens); test: Induction of TG2 degradation in human SK-OV-3 cells assessed as reduction in TG2 level at 10 uM incubated for 6 hrs in presence of VHL-L by Western blot analysis; format: cell-based; outline: as §8
[27] = biological target: T1, Protein-glutamine gamma-glutamyltransferase (Homo sapiens); test: Induction of TG2 degradation in human SK-OV-3 cells assessed as reduction of TG2 level at 10 uM incubated for 6 hrs followed by MG132 addition and measured after 8 hrs by Western blot analysis; format: cell-based; settings: time 14.0 hrs; outline: as §6

| SMILES | Activity [1] | inhibition [2] | inhibition [3] | Activity [4] | inhibition [5] | inhibition [6] | inhibition [7] | inhibition [8] | Activity [9] | Ratio [10] | Activity [11] | Activity [12] | Activity [13] | Activity [15] | Activity [16] | Activity [17] | Activity [18] | Activity [19] | Activity [20] | Activity [21] | other results |
| --- | --- | --- | --- | --- | --- | --- | --- | --- | --- | --- | --- | --- | --- | --- | --- | --- | --- | --- | --- | --- | --- |
| Cc1cc(N(C)CCOCCC(=O)N[C@H](C(=O)N2C[C@@H](O)C[C@H]2C(=O)NCc2ccc(-c3scnc3C)cc2)C(C)(C)C)nc(Nc2ccc(NC(=O)Cc3ccccc3)cc2)n1 | inactive | inactive | inactive | inactive | inactive | inactive | inactive | inactive |  |  |  |  |  |  |  |  |  |  |  |  |  |
| Cc1cc(N(C)CCOCCC(=O)N[C@H](C(=O)N2C[C@H](O)C[C@H]2C(=O)NCc2ccc(-c3scnc3C)cc2)C(C)(C)C)nc(Nc2ccc(NC(=O)Cc3ccccc3)cc2)n1 |  | Active | Active |  | Active | Active | Active | Active | inactive | > 12.8 | inactive | Tde | inactive | inactive | Dose-Dependent Effect | Active | inactive | Dose-Dependent Effect | Active | Active | Kd [14]: > 100 µM; Activity [22]: inactive; Activity [23]: inactive; Activity [24]: Dose-Dependent Effect; Activity [25]: inactive; Activity [26]: inactive; Activity [27]: inactive |
| Cc1cc(N(C)CCOCCOCCOCCOCCOCCC(=O)N[C@H](C(=O)N2C[C@@H](O)C[C@H]2C(=O)NCc2ccc(-c3scnc3C)cc2)C(C)(C)C)nc(Nc2ccc(NC(=O)Cc3ccccc3)cc2)n1 | inactive | inactive | inactive | inactive | inactive | inactive | inactive | inactive |  |  |  |  |  |  |  |  |  |  |  |  |  |
| Cc1cc(N(C)CCOCCOCCOCCOCCOCCC(=O)N[C@H](C(=O)N2C[C@H](O)C[C@H]2C(=O)NCc2ccc(-c3scnc3C)cc2)C(C)(C)C)nc(Nc2ccc(NC(=O)Cc3ccccc3)cc2)n1 |  | Active | Active |  | Active | Active | Active | Active | inactive | 8.8 | inactive | Tde | inactive | inactive | Dose-Dependent Effect | Active | inactive | Dose-Dependent Effect | Active | Active | Activity [22]: inactive; Activity [23]: inactive; Activity [24]: Dose-Dependent Effect; Activity [25]: inactive; Activity [26]: inactive; Activity [27]: inactive |
